Measurements published in ChEMBL document CHEMBL1156410, “Design and synthesis of a combinatorial chemistry library of 7-acyl, 10-acyl, and 7,10-diacyl analogues of paclitaxel (taxol) using solid phase synthesis” (J Nat Prod, 2002).
≈ marks a conversion by molar mass, not a printed value.

Assays:
[1] = Induction of tubulin polymerization at 0.1 uM by DAPI fluorescence method relative to control
Summary of the method: (§1)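 Microplate assay in PMEG buffer (100 mM PIPES, 1 mM MgSO₄, 2 mM EGTA, 0.1 mM GTP, pH 6.9) containing ligand; DAPI final 10 µM, tubulin final 5 µM. Fluorescence followed at 37 °C, excitation 360/40 nm, emission 460/40 nm. Change in fluorescence normalized to the curve of 10 µM paclitaxel standard. Samples in duplicate, triplicate or quadruplicate; concentrations over 2 orders of magnitude tested.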

[2] = Induction of tubulin polymerization at 10 uM by DAPI fluorescence method relative to control; summary of the method: as §1
[3] = Induction of tubulin polymerization at 1 uM by DAPI fluorescence method relative to control; summary of the method: as §1
[4] = Induction of tubulin polymerization by DAPI fluorescence method; settings: read-out: I50; summary of the method: as §1
[5] = test system: A2780; assay: Cytotoxicity against human A2780 cells; assay type: functional, cell-based

Row | Activity [1] [%] | Activity [2] [%] | Activity [3] [%] | IC50 [4] [nM] | SMILES | IC50 [5] [µg/mL]
1 | 0 | 24 | 3 | – | CCC(=O)O[C@H]1C[C@H]2OC[C@@]2(OC(C)=O)[C@H]2[C@H](OC(=O)c3ccccc3)[C@]3(O)C[C@H](OC(=O)[C@H](O)[C@@H](NC(=O)c4ccccc4)c4ccccc4)C(C)=C([C@@H](OC(=O)OCc4ccccc4)C(=O)[C@]12C)C3(C)C | –
2 | 4 | 123 | 52 | – | CCCC(=O)O[C@H]1C[C@H]2OC[C@@]2(OC(C)=O)[C@H]2[C@H](OC(=O)c3ccccc3)[C@]3(O)C[C@H](OC(=O)[C@H](O)[C@@H](NC(=O)c4ccccc4)c4ccccc4)C(C)=C([C@@H](OC(=O)CC)C(=O)[C@]12C)C3(C)C | –
3 | 13 | 114 | 54 | – | CCC(=O)O[C@H]1C(=O)[C@@]2(C)[C@H]([C@H](OC(=O)c3ccccc3)[C@]3(O)C[C@H](OC(=O)[C@H](O)[C@@H](NC(=O)c4ccccc4)c4ccccc4)C(C)=C1C3(C)C)[C@]1(OC(C)=O)CO[C@@H]1C[C@@H]2O | –
4 | 5 | 111 | 44 | – | CCC(=O)O[C@H]1C(=O)[C@]2(C)[C@@H](OC(C)=O)C[C@H]3OC[C@@]3(OC(C)=O)[C@H]2[C@H](OC(=O)c2ccccc2)[C@]2(O)C[C@H](OC(=O)[C@H](O)[C@@H](NC(=O)c3ccccc3)c3ccccc3)C(C)=C1C2(C)C | –
5 | 29 | 116 | 66 | – | C/C=C/C(=O)O[C@H]1C(=O)[C@]2(C)[C@@H](OC(=O)CCl)C[C@H]3OC[C@@]3(OC(C)=O)[C@H]2[C@H](OC(=O)c2ccccc2)[C@]2(O)C[C@H](OC(=O)[C@H](O)[C@@H](NC(=O)c3ccccc3)c3ccccc3)C(C)=C1C2(C)C | –
6 | 22 | 78 | 52 | – | COc1cccc(C(=O)O[C@H]2C[C@H]3OC[C@@]3(OC(C)=O)[C@H]3[C@H](OC(=O)c4ccccc4)[C@]4(O)C[C@H](OC(=O)[C@H](O)[C@@H](NC(=O)c5ccccc5)c5ccccc5)C(C)=C([C@@H](OC(=O)c5ccccc5)C(=O)[C@]23C)C4(C)C)c1 | –
7 | 10 | 53 | 26 | – | CC(=O)O[C@@]12CO[C@@H]1C[C@H](OC(=O)C1CC1)[C@@]1(C)C(=O)[C@H](OC(=O)OCc3ccccc3)C3=C(C)[C@@H](OC(=O)[C@H](O)[C@@H](NC(=O)c4ccccc4)c4ccccc4)C[C@@](O)([C@@H](OC(=O)c4ccccc4)[C@H]21)C3(C)C | –
8 | 20 | 120 | 51 | – | CCC(=O)O[C@H]1C(=O)[C@]2(C)[C@@H](OC(=O)C=C(C)C)C[C@H]3OC[C@@]3(OC(C)=O)[C@H]2[C@H](OC(=O)c2ccccc2)[C@]2(O)C[C@H](OC(=O)[C@H](O)[C@@H](NC(=O)c3ccccc3)c3ccccc3)C(C)=C1C2(C)C | –
9 | 10 | 102 | 51 | – | CCCCC(=O)O[C@H]1C[C@H]2OC[C@@]2(OC(C)=O)[C@H]2[C@H](OC(=O)c3ccccc3)[C@]3(O)C[C@H](OC(=O)[C@H](O)[C@@H](NC(=O)c4ccccc4)c4ccccc4)C(C)=C([C@@H](OC(=O)CC)C(=O)[C@]12C)C3(C)C | –
10 | 33 | 81 | 66 | – | C/C=C/C(=O)O[C@H]1C(=O)[C@]2(C)[C@@H](OC(=O)c3ccccc3)C[C@H]3OC[C@@]3(OC(C)=O)[C@H]2[C@H](OC(=O)c2ccccc2)[C@]2(O)C[C@H](OC(=O)[C@H](O)[C@@H](NC(=O)c3ccccc3)c3ccccc3)C(C)=C1C2(C)C | –
11 | – | – | – | 1300 | CC(=O)O[C@@]12CO[C@@H]1C[C@H](OC(=O)CN1CCOCC1)[C@@]1(C)C(=O)[C@H](O)C3=C(C)[C@@H](OC(=O)[C@H](O)[C@@H](NC(=O)c4ccccc4)c4ccccc4)C[C@@](O)([C@@H](OC(=O)c4ccccc4)[C@H]21)C3(C)C | 0.2 (≈ 0.213 µM)
12 | 10 | 43 | 39 | – | CC(=O)O[C@@]12CO[C@@H]1C[C@H](OC(=O)C=C(C)C)[C@@]1(C)C(=O)[C@H](OC(=O)OCc3ccccc3)C3=C(C)[C@@H](OC(=O)[C@H](O)[C@@H](NC(=O)c4ccccc4)c4ccccc4)C[C@@](O)([C@@H](OC(=O)c4ccccc4)[C@H]21)C3(C)C | –
13 | – | – | – | 1020 | CC(=O)O[C@@]12CO[C@@H]1C[C@H](OC(=O)CN1CCCCC1)[C@@]1(C)C(=O)[C@H](O)C3=C(C)[C@@H](OC(=O)[C@H](O)[C@@H](NC(=O)c4ccccc4)c4ccccc4)C[C@@](O)([C@@H](OC(=O)c4ccccc4)[C@H]21)C3(C)C | 0.18 (≈ 0.192 µM)
14 | 6 | 113 | 62 | – | CCC(=O)O[C@H]1C(=O)[C@]2(C)[C@@H](OC(=O)C3CC3)C[C@H]3OC[C@@]3(OC(C)=O)[C@H]2[C@H](OC(=O)c2ccccc2)[C@]2(O)C[C@H](OC(=O)[C@H](O)[C@@H](NC(=O)c3ccccc3)c3ccccc3)C(C)=C1C2(C)C | –
15 | – | – | – | 590 | CC(=O)O[C@@]12CO[C@@H]1C[C@H](OC(=O)CN1CCN(C)CC1)[C@@]1(C)C(=O)[C@H](O)C3=C(C)[C@@H](OC(=O)[C@H](O)[C@@H](NC(=O)c4ccccc4)c4ccccc4)C[C@@](O)([C@@H](OC(=O)c4ccccc4)[C@H]21)C3(C)C | 0.67 (≈ 0.704 µM)
16 | 46 | 113 | 78 | – | CC(=O)O[C@@]12CO[C@@H]1C[C@H](O)[C@@]1(C)C(=O)[C@H](OC(=O)c3ccccc3)C3=C(C)[C@@H](OC(=O)[C@H](O)[C@@H](NC(=O)c4ccccc4)c4ccccc4)C[C@@](O)([C@@H](OC(=O)c4ccccc4)[C@H]21)C3(C)C | –
17 | – | – | – | 4340 | CC(=O)O[C@@]12CO[C@@H]1C[C@H](OC(=O)CN1CCN(c3ccc(C(C)=O)cc3)CC1)[C@@]1(C)C(=O)[C@H](O)C3=C(C)[C@@H](OC(=O)[C@H](O)[C@@H](NC(=O)c4ccccc4)c4ccccc4)C[C@@](O)([C@@H](OC(=O)c4ccccc4)[C@H]21)C3(C)C | 0.9 (≈ 0.852 µM)
18 | 29 | 92 | 56 | – | CC(=O)O[C@@]12CO[C@@H]1C[C@H](OC(=O)CCl)[C@@]1(C)C(=O)[C@H](OC(=O)c3ccccc3)C3=C(C)[C@@H](OC(=O)[C@H](O)[C@@H](NC(=O)c4ccccc4)c4ccccc4)C[C@@](O)([C@@H](OC(=O)c4ccccc4)[C@H]21)C3(C)C | –
19 | 0 | 97 | 33 | – | CCC(=O)O[C@H]1C(=O)[C@]2(C)[C@@H](OC(=O)c3ccccc3)C[C@H]3OC[C@@]3(OC(C)=O)[C@H]2[C@H](OC(=O)c2ccccc2)[C@]2(O)C[C@H](OC(=O)[C@H](O)[C@@H](NC(=O)c3ccccc3)c3ccccc3)C(C)=C1C2(C)C | –
20 | 20 | 114 | 72 | – | CCC(=O)O[C@H]1C(=O)[C@]2(C)[C@@H](OC(=O)CCl)C[C@H]3OC[C@@]3(OC(C)=O)[C@H]2[C@H](OC(=O)c2ccccc2)[C@]2(O)C[C@H](OC(=O)[C@H](O)[C@@H](NC(=O)c3ccccc3)c3ccccc3)C(C)=C1C2(C)C | –
21 | – | – | – | – | CC(=O)O[C@@]12CO[C@@H]1C[C@H](OC(=O)CN1CCNCC1)[C@@]1(C)C(=O)[C@H](O)C3=C(C)[C@@H](OC(=O)[C@H](O)[C@@H](NC(=O)c4ccccc4)c4ccccc4)C[C@@](O)([C@@H](OC(=O)c4ccccc4)[C@H]21)C3(C)C | 0.86 (≈ 0.917 µM)
22 | 5 | 111 | 37 | – | CCC(=O)O[C@H]1C(=O)[C@]2(C)[C@@H](OC(=O)CC)C[C@H]3OC[C@@]3(OC(C)=O)[C@H]2[C@H](OC(=O)c2ccccc2)[C@]2(O)C[C@H](OC(=O)[C@H](O)[C@@H](NC(=O)c3ccccc3)c3ccccc3)C(C)=C1C2(C)C | –
23 | 26 | 117 | 80 | – | C/C=C/C(=O)O[C@H]1C(=O)[C@@]2(C)[C@H]([C@H](OC(=O)c3ccccc3)[C@]3(O)C[C@H](OC(=O)[C@H](O)[C@@H](NC(=O)c4ccccc4)c4ccccc4)C(C)=C1C3(C)C)[C@]1(OC(C)=O)CO[C@@H]1C[C@@H]2O | –
24 | 27 | 109 | 41 | – | C/C=C/C(=O)O[C@H]1C(=O)[C@]2(C)[C@@H](OC(=O)C3CC3)C[C@H]3OC[C@@]3(OC(C)=O)[C@H]2[C@H](OC(=O)c2ccccc2)[C@]2(O)C[C@H](OC(=O)[C@H](O)[C@@H](NC(=O)c3ccccc3)c3ccccc3)C(C)=C1C2(C)C | –
25 | – | – | – | 2040 | CC(=O)O[C@@]12CO[C@@H]1C[C@H](OC(=O)CN1Cc3ccccc3C1)[C@@]1(C)C(=O)[C@H](O)C3=C(C)[C@@H](OC(=O)[C@H](O)[C@@H](NC(=O)c4ccccc4)c4ccccc4)C[C@@](O)([C@@H](OC(=O)c4ccccc4)[C@H]21)C3(C)C | –
26 | 30 | 91 | 61 | – | CC(=O)O[C@@]12CO[C@@H]1C[C@H](OC(=O)C1CC1)[C@@]1(C)C(=O)[C@H](OC(=O)c3ccccc3)C3=C(C)[C@@H](OC(=O)[C@H](O)[C@@H](NC(=O)c4ccccc4)c4ccccc4)C[C@@](O)([C@@H](OC(=O)c4ccccc4)[C@H]21)C3(C)C | –
27 | 10 | 33 | 32 | – | CC(=O)O[C@@]12CO[C@@H]1C[C@H](OC(=O)c1ccccc1)[C@@]1(C)C(=O)[C@H](OC(=O)OCc3ccccc3)C3=C(C)[C@@H](OC(=O)[C@H](O)[C@@H](NC(=O)c4ccccc4)c4ccccc4)C[C@@](O)([C@@H](OC(=O)c4ccccc4)[C@H]21)C3(C)C | –
28 | 34 | 115 | 83 | – | CC(=O)O[C@@]12CO[C@@H]1C[C@H](O)[C@@]1(C)C(=O)[C@H](OC(=O)OCc3ccccc3)C3=C(C)[C@@H](OC(=O)[C@H](O)[C@@H](NC(=O)c4ccccc4)c4ccccc4)C[C@@](O)([C@@H](OC(=O)c4ccccc4)[C@H]21)C3(C)C | –
29 | 0 | 48 | 20 | – | CC(=O)O[C@@]12CO[C@@H]1C[C@H](OC(=O)CCl)[C@@]1(C)C(=O)[C@H](OC(=O)OCc3ccccc3)C3=C(C)[C@@H](OC(=O)[C@H](O)[C@@H](NC(=O)c4ccccc4)c4ccccc4)C[C@@](O)([C@@H](OC(=O)c4ccccc4)[C@H]21)C3(C)C | –
